Reference: ChEMBL document CHEMBL1146843, “Synthesis and properties of benzo[a]phenoxazinium chalcogen analogues as novel broad-spectrum antimicrobial photosensitizers” (J Med Chem, 2006)

Assays:
Candida albicans [1] = assay: Cellular uptake in Candida albicans ATCC 18804 at 20 uM after 10 mins; assay type: functional, organism-based
Summary of the method: (§1)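 Exponential-phase cells (bacteria in BHI, yeast in YM, 37 °C, 150 rpm) were incubated with dye in the dark for 10 min at room temperature. Centrifugation at 1550g for 6 min removed unbound dye, and pellets were resuspended in PBS without Ca2+/Mg2+. Pellets were dissolved in 10% SDS for ≥24 h. Fluorescence peak height was read at the dye-specific excitation and emission, against SDS calibration curves. Means of three experiments.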

Enterococcus faecalis [2] = assay: Photodynamic inactivation of Enterococcus faecalis ATCC 29212 at the fluence of 80 J/cm2 light at 2 uM after 10 mins; assay type: functional
Summary of the method: (§2)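 Exponential cultures were used: bacteria about 10^8 cells/mL in BHI, Candida in YM. Cells were dark-incubated with dye for 10 min at room temperature, then washed and resuspended in PBS without Ca2+/Mg2+. Illumination used 30-nm band-pass red light (630, 652 or 660 ± 15 nm per dye) at 60–100 mW/cm2 and room temperature. Ten-fold serial dilutions were plated on BHI agar at 37 °C overnight. CFU survival was expressed relative to untreated cells, in triplicate.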

Escherichia coli [3] = assay: Photodynamic inactivation of Escherichia coli ATCC 25922 at the fluence of 80 J/cm2 light at 5 uM after 10 mins; assay type: functional; summary of the method: as §2
Candida albicans [4] = assay: Photodynamic inactivation of Candida albicans ATCC 18804 at the fluence of 80 J/cm2 light at 20 uM after 10 mins; assay type: functional; summary of the method: as §2
[5] = Partition coefficient, log P at pH 7.4; assay type: physicochemical; details: octanol/water
Enterococcus faecalis [6] = assay: Cellular uptake in Enterococcus faecalis ATCC 29212 at 2 uM after 10 mins; assay type: functional, organism-based; summary of the method: as §1
Enterococcus faecalis [7] = assay: Photodynamic inactivation of Enterococcus faecalis ATCC 29212 at the fluence of 8 J/cm2 light at 2 uM after 10 mins; assay type: functional; summary of the method: as §2
Escherichia coli [8] = assay: Photodynamic inactivation of Escherichia coli ATCC 25922 at the fluence of 32 J/cm2 light at 5 uM after 10 mins; assay type: functional; summary of the method: as §2
Candida albicans [9] = assay: Photodynamic inactivation of Candida albicans ATCC 18804 at the fluence of 4 J/cm2 light at 20 uM after 10 mins; assay type: functional; summary of the method: as §2
Enterococcus faecalis [10] = assay: Photodynamic inactivation of Enterococcus faecalis ATCC 29212 at the fluence of 64 J/cm2 light at 2 uM after 10 mins; assay type: functional; summary of the method: as §2
Escherichia coli [11] = assay: Photodynamic inactivation of Escherichia coli ATCC 25922 at the fluence of 64 J/cm2 light at 5 uM after 10 mins; assay type: functional; summary of the method: as §2
Candida albicans [12] = assay: Photodynamic inactivation of Candida albicans ATCC 18804 at the fluence of 64 J/cm2 light at 20 uM after 10 mins; assay type: functional; summary of the method: as §2
Escherichia coli [13] = assay: Cellular uptake in Escherichia coli ATCC 25922 at 5 uM after 10 mins; assay type: functional, organism-based; summary of the method: as §1

| SMILES | Drug uptake (Candida albicans [1]) [%] | Activity (Enterococcus faecalis [2]) [%] | Activity (Escherichia coli [3]) [%] | Activity (Candida albicans [4]) [%] | logD [5] | Drug uptake (Enterococcus faecalis [6]) [%] | Activity (Enterococcus faecalis [7]) [%] | Activity (Escherichia coli [8]) [%] | Activity (Candida albicans [9]) [%] | Activity (Enterococcus faecalis [10]) [%] | Activity (Escherichia coli [11]) [%] | Activity (Candida albicans [12]) [%] | Drug uptake (Escherichia coli [13]) [%] |
| --- | --- | --- | --- | --- | --- | --- | --- | --- | --- | --- | --- | --- | --- |
| CC/N=c1/cc2oc3cc(N(CC)CC)ccc3nc-2c2ccccc12.Cl | 75 | 95 | 90 | >97 | 2.69 | – | – | – | – | – | – | – | – |
| CC/N=c1/cc2[se]c3cc(N(CC)CC)ccc3nc-2c2ccccc12.Cl | – | – | – | – | 2.08 | 75 | >99.999 | >100 | > 99 | – | – | – | – |
| CC/N=c1/cc2sc3cc(N(CC)CC)ccc3nc-2c2ccccc12.Cl | – | – | – | – | 2.76 | – | – | – | – | >99.9 | >99 | >98 | 75 |
